{"data": "Measurements of several laboratories", "organism": "Staphylococcus aureus", "effect on": "microbial growth", "note": "Compare with care: the assays were run in different laboratories."}
{"Compound": "CC(C(=O)O)N1c2nc(-c3ccc(Cl)cc3)c(C#N)c(=O)n2NC1c1ccccc1O (stereo not shown)", "strain": "ATCC25923", "concentration": "10 µg/mL", "time": "24 h", "inhibition zone": "14 mm"}
{"Compound": "Cc1cc(N)c2ccccc2[n+]1CCCCCCCCCC[n+]1c(C)cc(N)c2ccccc21", "method": "disc diffusion", "concentration": "50 µg/disc", "inhibition zone": "9 mm"}
{"Compound": "CC1(C)S[C@@H]2[C@H](NC(=O)[C@H](N)c3ccc(O)cc3)C(=O)N2[C@H]1C(=O)O", "method": "disc diffusion", "strain": "ATCC29213", "concentration": "250 µg/mL", "inhibition zone": "9.37 mm"}
{"Compound": "CC(C)Cc1nn(-c2nc3ccc(Cl)cc3s2)c2c1C(=O)c1ccccc1-2", "method": "well diffusion", "strain": "NCIM5021", "concentration": "1000 µg/mL", "inhibition zone": "11 mm"}
{"Compound": "CC(=O)C1=C(C)N2NC(C)(c3ccccc3O)N(C(C)C(=O)O)C2=NC1c1ccc(Cl)cc1 (stereo not shown)", "strain": "ATCC25923", "concentration": "15 µg/mL", "time": "24 h", "inhibition zone": "17 mm"}
{"Compound": "COc1cc(C=Cc2cc(-c3ccc(N(C)C)cc3)nc(O)n2)ccc1O", "method": "disc diffusion", "strain": "ATCC29213", "concentration": "250 µg/mL", "inhibition zone": "6 mm"}
{"Compound": "Cc1ccc2nc(-n3nc(C(C)C)c4c3-c3ccccc3C4=O)sc2c1", "method": "well diffusion", "strain": "NCIM5021", "concentration": "500 µg/mL", "inhibition zone": "13 mm"}
{"Compound": "CCOC(=O)C1=C(C)N2NC(c3ccccc3O)N(C(Cc3c[nH]c4ccccc34)C(=O)O)C2=NC1c1ccc(Cl)cc1 (stereo not shown)", "strain": "ATCC25923", "concentration": "15 µg/mL", "time": "24 h", "inhibition zone": "33 mm"}
{"Compound": "CC(C)c1nn(-c2nc3ccccc3s2)c2c1C(=O)c1ccccc1-2", "method": "well diffusion", "strain": "NCIM5021", "concentration": "1000 µg/mL", "inhibition zone": "12 mm"}
{"Compound": "O=C(O)c1cn(C2CC2)c2cc(N3CCNCC3)c(F)cc2c1=O", "strain": "SG511", "concentration": "1000 µg/mL", "inhibition zone": "18 mm"}
{"Compound": "N#Cc1c(-c2ccc(Cl)cc2)nc2n(c1=O)NC(c1ccccc1O)N2C(Cc1c[nH]c2ccccc12)C(=O)O (stereo not shown)", "strain": "ATCC25923", "concentration": "15 µg/mL", "time": "24 h", "inhibition zone": "32 mm"}
{"Compound": "COc1cc(C=CC(=O)CC(c2ccc([N+](=O)[O-])cc2)n2ccnc2)ccc1O (stereo not shown)", "method": "disc diffusion", "strain": "ATCC29213", "concentration": "250 µg/mL", "inhibition zone": "6 mm"}
{"Compound": "COc1ccc2nc(-n3nc(CC(C)C)c4c3-c3ccccc3C4=O)sc2c1", "method": "well diffusion", "strain": "NCIM5021", "concentration": "1000 µg/mL", "inhibition zone": "13 mm"}
{"Compound": "CC(C(=O)O)N1C2=NC(c3ccc(Cl)cc3)C3=C(OC(C)(C)OC3=O)N2NC1(C)c1ccccc1O (stereo not shown)", "strain": "ATCC25923", "concentration": "10 µg/mL", "time": "24 h", "inhibition zone": "10 mm"}
{"Compound": "[H]/N=C(/N)N[C@H]1[C@H](O)[C@@H](O)[C@H](O[C@@H]2O[C@@H](C)[C@](O)(C=O)[C@H]2O[C@@H]2O[C@@H](CO)[C@H](O)[C@@H](O)[C@@H]2NC)[C@@H](N/C(N)=N\\[H])[C@@H]1O", "method": "well diffusion", "strain": "NCIM5021", "concentration": "125 µg/mL", "inhibition zone": "20 mm"}
{"Compound": "CC(=O)C1=C(C)N2NC(c3ccccc3O)N(C(Cc3c[nH]c4ccccc34)C(=O)O)C2=NC1c1ccc(Cl)cc1 (stereo not shown)", "strain": "ATCC25923", "concentration": "15 µg/mL", "time": "24 h", "inhibition zone": "32 mm"}
{"Compound": "COc1cc(C=CC(=O)CC(c2ccc(N(C)C)cc2)n2ccnc2)ccc1O (stereo not shown)", "method": "disc diffusion", "strain": "ATCC29213", "concentration": "250 µg/mL", "inhibition zone": "9 mm"}
{"Compound": "CN[C@H](CC(C)C)C(=O)N[C@H]1C(=O)N[C@@H](CC(N)=O)C(=O)N[C@H]2C(=O)N[C@H]3C(=O)N[C@H](C(=O)N[C@H](C(=O)O)c4cc(O)cc(O)c4-c4cc3ccc4O)[C@H](O)c3ccc(c(Cl)c3)Oc3cc2cc(c3O[C@@H]2O[C@H](CO)[C@@H](O)[C@H](O)[C@H]2O[C@H]2C[C@](C)(N)[C@H](O)[C@H](C)O2)Oc2ccc(cc2Cl)[C@H]1O", "method": "disc diffusion", "strain": "ATCC29213", "concentration": "15.6 µg/disc", "time": "24 h", "inhibition zone": "16 mm"}
{"Compound": "CC(C)c1nn(-c2nc3ccc(Br)cc3s2)c2c1C(=O)c1ccccc1-2", "method": "well diffusion", "strain": "NCIM5021", "concentration": "250 µg/mL", "inhibition zone": "11 mm"}
